High-throughput results: PubChem, several laboratories
Hits are enriched below; roughly 3.7% of the tested compounds scored in any of these assays.
MT stabilize HCS: microtubule stabilizers in HeLa cells, primary screen, imaging, high-content imaging; HeLa tubulin immunostaining HCS, 24 h; share of cells brighter than vehicle mean+2SD; AID 2205, 2009; 0.83% of 200,000 active; % tubulin-high responders, % at 10 µM;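 active = plate Z-score above 3 for both tubulin-high and condensed-nucleus cell shares, with cell loss under 80%, at 10 µM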;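 note: anti alpha tubulin signal scored within the nucleus-defined area of each cell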
b-catenin transl: modulators of beta-catenin nuclear translocation, primary screen, imaging, HeLa cells, immunofluorescence, high-content; nuclear translocation activity, % at 5 µM; 0.3% of 190,000 active; AID 1665, 2009;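 active = nuclear translocation activity above 50% at 5 µM, with a well cell count of 50 or more; inconclusive = wells under 50 cells across six images, flagged as toxic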;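 note: per-cell ratio of nuclear to cytoplasmic median beta-catenin stain intensity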
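assay system = human HeLa cells, endogenous beta-catenin | times = compound treatment 24 h, 37°C, 5% CO2 | detection = Anti-beta-catenin immunofluorescence on PFA-fixed, Triton-permeabilized cells, DAPI nuclei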
DTT redox prof: compounds producing H2O2 with reducing agent – biochemical, NIH compound library profiling, artefact control for MLSCN library redox annotation, primary screen. DTT-dependent redox cycling H2O2, phenol red/HRP absorbance; 100% = 100 µM peroxide control, 0% = buffer. activation, % at 10 µM. 0.03% of 200,000 active;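 active = activation of at least 50% relative to the plate's high and low controls in the primary single-dose screen; inactive = activation below 50%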;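 note: compound incubated with DTT at 0.8 mM final as the reducing agent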
Cl transport mod: KCC2 cotransporter modulators, thallium flux, primary screen, cell-based, HEK293 KCC2, FluoZin-2 fluorescence, MLSMR; B-score of Tl+ flux slope (higher = more flux/activation; lower = inhibition) at 10 µM; KCC2 cells, thallium flux FluoZin-2 fluorescence; Solute carrier family 12 member 5 (Homo sapiens), Q9H2X9; AID 1456, 2008; 2.2% of 190,000 active;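 active = thallium flux slope and its plate-corrected score both differing from the plate sample mean at a set confidence after two filtering rounds, in either direction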;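 note: slope of fluorescence scaled to starting intensity during 10 to 20 s after thallium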
Target sequence (Q9H2X9 whole entry, looked up): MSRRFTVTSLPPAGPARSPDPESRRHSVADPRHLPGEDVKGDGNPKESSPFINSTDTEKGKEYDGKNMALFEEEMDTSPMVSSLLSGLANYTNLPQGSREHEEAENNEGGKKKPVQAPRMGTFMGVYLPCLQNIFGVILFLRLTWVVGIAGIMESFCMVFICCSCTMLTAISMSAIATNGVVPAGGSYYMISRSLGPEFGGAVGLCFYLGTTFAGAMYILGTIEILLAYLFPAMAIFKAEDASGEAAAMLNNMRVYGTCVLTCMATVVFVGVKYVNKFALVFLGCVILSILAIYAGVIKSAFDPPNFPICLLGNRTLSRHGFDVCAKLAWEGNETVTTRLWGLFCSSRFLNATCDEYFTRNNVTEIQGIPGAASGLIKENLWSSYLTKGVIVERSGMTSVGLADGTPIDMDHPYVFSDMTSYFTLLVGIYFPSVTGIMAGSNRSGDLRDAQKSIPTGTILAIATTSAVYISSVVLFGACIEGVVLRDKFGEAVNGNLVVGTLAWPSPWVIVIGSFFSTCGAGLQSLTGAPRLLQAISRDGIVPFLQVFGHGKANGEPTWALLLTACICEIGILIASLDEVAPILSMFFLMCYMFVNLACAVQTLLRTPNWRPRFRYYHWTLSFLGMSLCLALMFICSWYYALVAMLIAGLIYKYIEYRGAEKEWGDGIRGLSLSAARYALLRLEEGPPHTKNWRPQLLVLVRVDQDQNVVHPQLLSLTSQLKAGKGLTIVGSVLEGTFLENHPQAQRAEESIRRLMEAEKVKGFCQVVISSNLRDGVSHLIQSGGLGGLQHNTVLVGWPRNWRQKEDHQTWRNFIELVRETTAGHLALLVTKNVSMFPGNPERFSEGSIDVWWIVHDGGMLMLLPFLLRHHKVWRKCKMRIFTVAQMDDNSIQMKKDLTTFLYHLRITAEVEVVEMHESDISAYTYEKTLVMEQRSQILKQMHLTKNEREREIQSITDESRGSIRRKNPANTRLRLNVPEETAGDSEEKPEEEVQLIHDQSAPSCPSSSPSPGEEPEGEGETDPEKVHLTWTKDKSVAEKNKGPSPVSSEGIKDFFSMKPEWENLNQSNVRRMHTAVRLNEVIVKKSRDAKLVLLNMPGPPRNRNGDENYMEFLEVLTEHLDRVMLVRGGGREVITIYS
ROMK primary: ROMK potassium channel modulators, primary screen, cell-based, thallium flux, MLSMR library | ATP-sensitive inward rectifier potassium channel 1 (Homo sapiens), P48048 | 2% of 130,000 active | Tet-inducible ROMK, thallium flux fluorescence; actives lie on both sides | B-score at 10 µM | AID 1918, 2009;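 active = signal ratio slope over the read window, or its plate-corrected B-score, at least 3 SD from the plate mean, either direction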;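 note: B-score of the F/F0 ratio slope over 7 to 12 s after thallium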
ROMK hit retest: ROMK channel modulator hit retest, confirmation, cell-based, thallium flux, duplicate, resupplied hits; shares compounds with ROMK primary; fluorescence ratio; stronger effect = lower value; normalized thallium flux (F/F0 slope) at 10 µM; 54% of 3,000 active;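 active = Flux at 10 µM at least 3 SD below or above vehicle control mean in one or both replicates; inconclusive = no clear call, values can overlap the other calls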
Numbers stand for hits; – = inactive; ? = inconclusive; · = no result shown.

SMILES | MT stabilize HCS | b-catenin transl | DTT redox prof | Cl transport mod | ROMK primary | ROMK hit retest
CN(C)CC(CCC(CN(C)C)C(=O)c1ccccc1)C(=O)c1ccccc1 (stereo not drawn) | · | – | · | – | -3.2 | 0.044
O=C(O)c1ccc(N2CCOCC2)c(N2C(=O)C3C4C=CC(C4)C3C2=O)c1 (stereo not drawn) | – | – | – | – | – | –
O=C(NC(=S)Nc1ccccc1F)c1ccc(Br)o1 | – | – | – | – | · | 0.136
CCNC(=O)c1c(O)c2ccccc2[nH]c1=O | – | – | – | – | 2.56 | –
CNC(=O)CCCCC(=O)N/N=C/c1ccc(Cl)cc1Cl | · | – | · | – | – | ·
Cc1ccccc1NC(=O)COC(=O)c1ccc(S(C)(=O)=O)c([N+](=O)[O-])c1 | – | – | – | – | -3.5 | ?
Cc1cc(C2(c3ccc(O)c(C)c3)OC(=O)c3ccccc32)ccc1O | – | – | – | – | – | –
N/C(=N\OC(=O)c1ccc(Cl)cc1Cl)c1ccncc1 | · | – | · | – | · | ·
Cn1nc(C(F)(F)F)cc1-c1ccc(S(N)(=O)=O)s1 | · | – | · | – | · | ·
Cc1ccc(C)n1-c1ccc(-n2cnnn2)cc1 | – | – | – | – | · | 0.0567
Oc1ccc(/C=N/NC(=S)N/N=C/c2ccc(O)cc2)cc1 | – | – | – | – | 3.3 | –
CCSc1ncnc2c1sc1nc(-c3ccco3)c3c(c12)CC(C)(C)OC3 | – | – | – | – | · | –
CC(=O)Nc1ccc(N=Nc2c(C)[nH]n(C(N)=S)c2=O)cc1 | – | – | – | – | – | ·
C/C(=N\NC(=O)c1ccccc1[N+](=O)[O-])c1ccc(Br)s1 | – | – | – | – | – | ·
CC(=O)N/N=C/c1cc(C(C)(C)C)cc(/C=N/NC(C)=O)c1O | · | – | – | – | -3.04 | 0.0554
CCSc1nnc2nc(C)cc(C)n12 | – | – | – | – | 1.91 | –
CC(C)CC(=O)NC(=S)Nc1ccccc1F | – | – | – | – | – | ·
Cc1cc(C)nc(NC2=NCCN2C(=S)Nc2ccc(C)c(C)c2)n1 | · | – | · | – | · | ·
O=C(Nc1ccccc1)N(C1=NCCCCS1)c1ccccc1 | – | – | – | – | · | –
O=C(O)c1ccccc1C1=Nc2ccc(O)cc2Oc2cc(O)ccc21 | – | – | – | – | · | 0.054
c1ccc(-c2csc3ncnc(NCc4ccccn4)c23)cc1 | · | – | · | – | · | 0.056
Cc1sc2ncnc(NC3CCN(Cc4ccccc4)CC3)c2c1C | – | – | – | – | -3.72 | ?
COc1c(Cl)cc(Cl)cc1/C=C/C(=O)c1ccc(NC(=O)c2cccs2)cc1 | – | – | – | – | · | ·
COCCNC(=O)COC(=O)c1cc(-c2ccc(OC)cc2)nc2ccccc12 | – | – | – | – | – | ·
COC(=O)/C(=C/c1c[nH]c2ccccc12)NC(C)=O | – | – | – | – | – | ·
SMILES | MT stabilize HCS | b-catenin transl | DTT redox prof | Cl transport mod | ROMK primary | ROMK hit retest
COC(=O)/C(=C/c1cn(C)c2ccccc12)[N+](=O)[O-] | – | – | – | – | · | 0.042
CN1C(=O)/C(=C/C=C2\SCCN2C)SC1=S | – | – | – | – | -2.96 | 0.0571
O=C(c1ccc(Cl)cc1)c1cc([N+](=O)[O-])ccc1N1CCOCC1 | – | – | – | · | – | ·
Cc1ccc[n+](CC(=O)Nc2cc(C(F)(F)F)ccc2Cl)c1 | – | – | – | – | · | ·
Cc1ccccc1NC(=S)NC(NC(=O)COc1ccccc1)C(Cl)(Cl)Cl (stereo not drawn) | – | – | – | · | · | ·
CCN1CCS/C1=C\C=C\C1=[N+](CC)CCS1 | – | – | – | · | · | ?
CCN(CC)C(=S)SC1CCCCN(C(=O)c2ccccc2)C1=O (stereo not drawn) | · | – | · | – | · | ·
O=C(/C=C/c1ccco1)NC(=S)Nc1nc(-c2ccc3ccccc3c2)cs1 | – | – | – | – | · | ·
